# According to ChEMBL document CHEMBL4480373, “Neuropilin-1 peptide-like ligands with proline mimetics, tested using the improved chemiluminescence affinity detection method” (Medchemcomm, 2019):
# pIC50: −log10 of the molar value. Square brackets hold non-standard residues; d marks the D form. Peptide text beside a SMILES is read from it. Oic = O=C(O)[C@@H]1C[C@@H]2CCCC[C@@H]2N1; Hyp = O=C(O)[C@@H]1C[C@@H](O)CN1; Pip(4-aza) = O=C(O)[C@@H]1CNCCN1; hArg = N=C(N)NCCCC[C@H](N)C(=O)O; Tic = O=C(O)[C@@H]1Cc2ccccc2CN1; ΔPro = O=C(O)[C@@H]1C=CCN1; Aze = O=C(O)[C@@H]1CCN1; Dab = NCC[C@H](N)C(=O)O
# Tests used:
# [1] = target: T1, Neuropilin-1 (Homo sapiens, UniProt O14786); assay: Inhibition of human biotinylated VEGF-A165 binding to recombinant human NRP1 receptor at 50 uM after 2 hrs by chemiluminescence analysis relative to control
# T1 sequence (O14786 whole entry): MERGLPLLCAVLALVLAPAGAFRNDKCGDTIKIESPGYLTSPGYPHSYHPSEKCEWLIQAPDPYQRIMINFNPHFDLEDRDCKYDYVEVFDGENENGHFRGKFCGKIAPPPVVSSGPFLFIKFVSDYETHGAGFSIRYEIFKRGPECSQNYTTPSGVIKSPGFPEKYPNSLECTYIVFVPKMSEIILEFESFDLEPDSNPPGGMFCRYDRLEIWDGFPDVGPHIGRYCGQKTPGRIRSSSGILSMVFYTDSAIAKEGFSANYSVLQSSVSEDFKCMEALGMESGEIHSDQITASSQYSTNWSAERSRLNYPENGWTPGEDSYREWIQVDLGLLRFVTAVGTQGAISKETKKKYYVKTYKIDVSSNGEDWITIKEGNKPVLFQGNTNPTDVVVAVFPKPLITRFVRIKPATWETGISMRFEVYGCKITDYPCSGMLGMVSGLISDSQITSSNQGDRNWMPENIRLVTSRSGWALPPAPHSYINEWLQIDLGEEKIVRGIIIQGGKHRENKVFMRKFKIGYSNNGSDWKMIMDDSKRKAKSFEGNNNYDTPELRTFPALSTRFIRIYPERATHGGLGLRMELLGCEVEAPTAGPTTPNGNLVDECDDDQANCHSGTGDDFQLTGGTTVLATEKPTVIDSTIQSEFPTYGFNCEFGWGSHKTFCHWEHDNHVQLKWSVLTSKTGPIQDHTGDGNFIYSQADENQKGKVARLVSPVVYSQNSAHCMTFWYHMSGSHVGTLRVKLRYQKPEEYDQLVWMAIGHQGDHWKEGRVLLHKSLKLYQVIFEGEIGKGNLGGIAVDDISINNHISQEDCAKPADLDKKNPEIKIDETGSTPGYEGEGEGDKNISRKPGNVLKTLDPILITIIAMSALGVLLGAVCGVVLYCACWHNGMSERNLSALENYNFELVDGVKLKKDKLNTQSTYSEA
# In short: (§1)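 Wells coated overnight at 4 °C with recombinant human NRP-1 (200 ng/well), blocked with 0.5% BSA/PBS. Peptide in PBS and biotinylated human VEGF-A165 (400 ng/mL, in PBS with 4 µg/mL heparin) incubated 2 h at room temperature. Detection by streptavidin-HRP and luminol chemiluminescence. Controls: ligand only (positive) and uncoated wells (negative). % inhibition calculated from these. IC50 by nonlinear regression.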
# [2] = target: T1, Neuropilin-1; assay: Inhibition of human biotinylated VEGF-A165 binding to recombinant human NRP1 receptor after 2 hrs by chemiluminescence analysis; settings: for pIC50: read-out: IC50; for IC50: read-out: pIC50 (converted); in short: as §1
# [3] = target: T1, Neuropilin-1; assay: Inhibition of human biotinylated VEGF-A165 binding to recombinant human NRP1 receptor at 100 uM after 2 hrs by chemiluminescence analysis relative to control; in short: as §1
# [4] = target: T1, Neuropilin-1; assay: Inhibition of human biotinylated VEGF-A165 binding to recombinant human NRP1 receptor at 25 uM after 2 hrs by chemiluminescence analysis relative to control; in short: as §1
# [5] = target: T1, Neuropilin-1; assay: Inhibition of human biotinylated VEGF-A165 binding to recombinant human NRP1 receptor at 10 uM after 2 hrs by chemiluminescence analysis relative to control; in short: as §1
# [6] = target: T1, Neuropilin-1; assay: Inhibition of human biotinylated VEGF-A165 binding to recombinant human NRP1 receptor at 5 uM after 2 hrs by chemiluminescence analysis relative to control; in short: as §1
# [7] = target: T1, Neuropilin-1; assay: Inhibition of human biotinylated VEGF-A165 binding to recombinant human NRP1 receptor at 1 uM after 2 hrs by chemiluminescence analysis relative to control; in short: as §1
# [8] = target: T1, Neuropilin-1; assay: Inhibition of human biotinylated VEGF-A165 binding to recombinant human NRP1 receptor at 2.5 uM after 2 hrs by chemiluminescence analysis relative to control; in short: as §1
# [9] = target: Neuropilin-1 (Rattus norvegicus, UniProt Q9QWJ9); assay: Inhibition of human biotinylated VEGF-A165 binding to Fc-tagged recombinant rat NRP1 receptor after 2 hrs by colorimetric analysis
# [10] = target: Neuropilin-1 (Rattus norvegicus) (UniProt Q9QWJ9); assay: Inhibition of human biotinylated VEGF-A165 binding to Fc-tagged recombinant rat NRP1 receptor at 0.3 uM after 2 hrs by colorimetric analysis relative to control
# [11] = target: Neuropilin-1 (Rattus norvegicus) (UniProt Q9QWJ9); assay: Inhibition of human biotinylated VEGF-A165 binding to Fc-tagged recombinant rat NRP1 receptor at 3 uM after 2 hrs by colorimetric analysis relative to control
# [12] = target: Neuropilin-1 (Rattus norvegicus) (UniProt Q9QWJ9); assay: Inhibition of human biotinylated VEGF-A165 binding to Fc-tagged recombinant rat NRP1 receptor at 10 uM after 2 hrs by colorimetric analysis relative to control
# [13] = target: Neuropilin-1 (Rattus norvegicus) (UniProt Q9QWJ9); assay: Inhibition of human biotinylated VEGF-A165 binding to Fc-tagged recombinant rat NRP1 receptor at 1 uM after 2 hrs by colorimetric analysis relative to control
# [14] = Half life in human plasma at 1 umol/ml up to 96 hrs by RP-HPLC and LC/MS analysis; format: ADME, cell-free
# In short: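 Citrate plasma pooled from four healthy donors, stored at –80 °C, preactivated 20 min at 37 °C with shaking. Aqueous peptide stock diluted into plasma to ~1 µmol/mL final and incubated 0–96 h. Aliquots quenched with equal volume 98% ethanol, centrifuged, supernatant lyophilized, reconstituted in water, analysed by RP-HPLC (LC-MS for selected samples). Half-life obtained by nonlinear regression.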
# [15] = target: Neuropilin-1 (Rattus norvegicus) (UniProt Q9QWJ9); assay: Inhibition of human biotinylated VEGF-A165 binding to Fc-tagged recombinant rat NRP1 receptor at 0.1 uM after 2 hrs by colorimetric analysis relative to control
Molecule,inhibition [1],pIC50 [2],inhibition [3],inhibition [4],inhibition [5],inhibition [6],IC50 [2],inhibition [7],inhibition [8],pIC50 [9],inhibition [10],inhibition [11],inhibition [12],inhibition [13],half-life at 1000 µM [14],inhibition [15]
N=C(N)NCCCC[C@H](N)C(=O)NCCCC[C@H](N)C(=O)N1CC=C[C@H]1C(=O)N1CC=C[C@H]1C(=O)N[C@@H](CCCNC(=N)N)C(=O)O (H-K(hArg)[ΔPro][ΔPro]R-OH),72.2%,4.85,79.3%,61.3%,45.4%,–,–,–,–,–,–,–,–,–,–,–
N=C(N)NCCCC[C@H](N)C(=O)NCCCC[C@H](N)C(=O)N[C@@H](CCN)C(=O)N1CC[C@H]1C(=O)N[C@@H](CCCNC(=N)N)C(=O)O (H-K(hArg)[Dab][Aze]R-OH),75.8%,4.93,78.8%,69.1%,49.6%,30.1%,10.7 µM,7.7%,12.9%,–,–,–,–,–,–,–
N=C(N)NCCCC[C@H](N)C(=O)NCCCC[C@H](N)C(=O)N1[C@H](C(=O)N2[C@H](C(=O)N[C@@H](CCCNC(=N)N)C(=O)O)C[C@@H]3CCCC[C@@H]32)C[C@@H]2CCCC[C@@H]21 (H-K(hArg)[Oic][Oic]R-OH),77.6%,5.14,83.6%,68.2%,53.4%,47.8%,–,32.9%,42.1%,–,–,–,–,–,–,–
N=C(N)NCCCC[C@H](N)C(=O)NCCCC[C@H](N)C(=O)N1C[C@H](O)C[C@H]1C(=O)N1C[C@H](O)C[C@H]1C(=O)N[C@@H](CCCNC(=N)N)C(=O)O (H-K(hArg)[Hyp][Hyp]R-OH),63.1%,4.67,71.7%,56.8%,36.7%,–,–,–,–,–,–,–,–,–,–,–
N=C(N)NCCCC[C@H](N)C(=O)NCCCC[C@H](N)C(=O)N[C@@H](CCN)C(=O)N1Cc2ccccc2C[C@H]1C(=O)N[C@@H](CCCNC(=N)N)C(=O)O (H-K(hArg)[Dab][Tic]R-OH),17.2%,< 4.00,0%,35%,31.5%,–,–,–,–,–,–,–,–,–,–,–
N=C(N)NCCCC[C@H](N)C(=O)NCCCC[C@H](N)C(=O)N1CCC[C@H]1C(=O)N1CCC[C@H]1C(=O)N[C@@H](CCCNC(=N)N)C(=O)O (H-K(hArg)PPR-OH),67.9%,4.68,77%,54.1%,37.1%,–,–,–,–,6.00,4.7%,79%,92.2%,41.4%,–,–
H-ATWLPPR-OH,43.8%,4.08,58.2%,35%,30.8%,–,83.2 µM,–,–,–,–,–,–,–,–,–
N=C(N)NCCCC[C@H](N)C(=O)NCCCC[C@H](N)C(=O)N1Cc2ccccc2C[C@H]1C(=O)N1Cc2ccccc2C[C@H]1C(=O)N[C@@H](CCCNC(=N)N)C(=O)O (H-K(hArg)[Tic][Tic]R-OH),40.7%,< 4.00,45.2%,31.4%,24.7%,–,–,–,–,–,–,–,–,–,–,–
N=C(N)NCCCC[C@H](N)C(=O)NCCCC[C@H](N)C(=O)N[C@@H](CCN)C(=O)N1[C@H](C(=O)N[C@@H](CCCNC(=N)N)C(=O)O)C[C@@H]2CCCC[C@@H]21 (H-K(hArg)[Dab][Oic]R-OH),79.5%,5.64,83%,77.7%,63.4%,52.3%,–,37.7%,50.9%,–,–,–,–,–,54.9 h,–
N=C(N)NCCCC[C@H](N)C(=O)NCCCC[C@H](N)C(=O)N1CCNC[C@H]1C(=O)N1CCNC[C@H]1C(=O)N[C@@H](CCCNC(=N)N)C(=O)O (H-K(hArg)[Pip(4-aza)][Pip(4-aza)]R-OH),63.3%,4.80,70.8%,58.7%,45%,–,–,–,–,–,–,–,–,–,–,–
N=C(N)NCCCC[C@H](N)C(=O)NCCCC[C@H](N)C(=O)N[C@@H](CCN)C(=O)N1CCC[C@H]1C(=O)N[C@@H](CCCNC(=N)N)C(=O)O (H-K(hArg)[Dab]PR-OH),76.6%,5.05,79.8%,70.4%,58.6%,43.7%,–,13.8%,31.4%,6.70,59.6%,92.8%,99.6%,83.7%,–,35.8%
N=C(N)NCCCC[C@H](N)C(=O)NCCCC[C@H](N)C(=O)N1CC[C@H]1C(=O)N1CC[C@H]1C(=O)N[C@@H](CCCNC(=N)N)C(=O)O (H-K(hArg)[Aze][Aze]R-OH),53.6%,4.31,59.9%,41.9%,30%,–,–,–,–,–,–,–,–,–,–,–
N=C(N)NCCCC[C@H](N)C(=O)NCCCC[C@H](N)C(=O)N[C@@H](CCN)C(=O)N1CC=C[C@H]1C(=O)N[C@@H](CCCNC(=N)N)C(=O)O (H-K(hArg)[Dab][ΔPro]R-OH),84.4%,5.37,87.1%,78.1%,70.7%,58%,–,29.9%,44.8%,–,–,–,–,–,51.1 h,–
N=C(N)NCCCC[C@H](N)C(=O)NCCCC[C@H](N)C(=O)N[C@@H](CCN)C(=O)N1C[C@H](O)C[C@H]1C(=O)N[C@@H](CCCNC(=N)N)C(=O)O (H-K(hArg)[Dab][Hyp]R-OH),76%,5.04,78.6%,67.3%,54.3%,36%,–,22.5%,22.3%,–,–,–,–,–,–,–
N=C(N)NCCCC[C@H](N)C(=O)NCCCC[C@H](N)C(=O)N[C@@H](CCN)C(=O)N1CCNC[C@H]1C(=O)N[C@@H](CCCNC(=N)N)C(=O)O (H-K(hArg)[Dab][Pip(4-aza)]R-OH),46%,4.09,51.8%,34.8%,20.8%,–,–,–,–,–,–,–,–,–,–,–
